# High-throughput results from PubChem BioAssay.
# The list is not random: actives were taken first. Their share in the collection is about 2%.
# CAL PDZ FP-1: blocks peptide binding to human CAL PDZ domain. purified CAL PDZ, TMR-peptide fluorescence polarization, 1 h. Q9HD26. inhibition, % at 20 µM. 0.02% of 330,000 active;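 active = highest replicate inhibition of at least 40%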;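 also: plate controls were DMSO neutral control wells for no effect and unlabeled competitor peptide control wells for full effect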
#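 Material – purified CerCALP PDZ construct · Detection – FP readout, S and P plane fluorescence · Measure – percent inhibition from loss of millipolarization · Controls – unlabelled peptide for full inhibition, DMSO wells as neutral · Probe or stimulus – TMR-labelled reporter peptide T*-PRC34 bound in PDZ groove · Times – 1 h at RT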
# S100A4 MyoIIA: inhibitors of human S100A4 binding to myosin IIA peptide. S100A4/TAMRA-MyoIIA peptide fluorescence polarization. inhibition, % at 10.7 µM. 0.14% of 360,000 active;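 active = mean inhibition of at least 70% across replicates, with every replicate also reaching that level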
#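 Material: S100A4 monomer protein | Medium: HEPES pH 7.2 with CaCl2, KCl, NaCl, DTT, Triton | Reagent: Labelled myosin peptide probe, 5 nM | Doses: One dose per compound | Times: 5 min incubation before reading | Benchmarks: Neutral control DMSO, positive control TFP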
# dFosB act: activators of mouse delta FosB homodimer; activation, % at 25 µM; 0.99% of 340,000 active; P13346; purified delta FosB, TAMRA-CDK5 oligo fluorescence polarization; percent of positive-control signal above neutral wells; AID 493131;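 active = mean activation above about 17%, with every replicate also reaching it, limit read from the data, passing the limit was not always enough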
# Statin myotox sup: suppression of simvastatin myotoxicity; C2C12 myotubes + simvastatin, ATP luminescence, 48 h; scaled: DMSO 0, geranylgeraniol control 100; 0.78% of 330,000 active; rescue of ATP level, % at 7.49 µM;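 active = mean ATP rescue above about 67%, or every replicate alone reaching that limit, limit read from the data, passing the limit was not always enough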;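 also: myotubes were challenged with 10 µM simvastatin during compound exposure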
# CAL PDZ FP-2: blocks peptide binding to the human CAL PDZ domain | purified CAL PDZ, TMR-peptide fluorescence polarization, 1 h | inhibition, % at 24.9 µM | 0.92% of 300,000 active | AID 602252;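 active = mean inhibition of at least 30% with at least half of replicates also reaching 30%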;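 also: 0% = DMSO neutral control and 100% = excess unlabeled competitor peptide PRC23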
# CDK5 p35 inh: blocks human CDK5/p35 kinase activity. Q00535+Q15078. inhibition, % at 10 µM. Recombinant CDK5/p35, ADP-Glo luminescence, 60 min. AID 488839. 0.01% of 330,000 active;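 active = highest replicate inhibition of at least 50% and at least 75% of replicates reaching 50%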;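 also: plate controls were DMSO neutral control for no effect and GW8510 at 10 µM for full effect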
# Target sequence (Q00535 whole entry, looked up): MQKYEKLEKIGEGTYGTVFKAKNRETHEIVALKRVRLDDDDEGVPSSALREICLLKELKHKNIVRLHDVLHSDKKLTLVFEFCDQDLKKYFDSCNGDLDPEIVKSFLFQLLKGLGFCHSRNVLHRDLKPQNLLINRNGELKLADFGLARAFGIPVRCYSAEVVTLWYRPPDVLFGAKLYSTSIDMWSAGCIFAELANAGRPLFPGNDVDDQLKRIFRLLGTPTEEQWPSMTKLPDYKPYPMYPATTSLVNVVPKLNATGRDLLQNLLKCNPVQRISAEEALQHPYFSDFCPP
# Target sequence (Q15078 whole entry, looked up): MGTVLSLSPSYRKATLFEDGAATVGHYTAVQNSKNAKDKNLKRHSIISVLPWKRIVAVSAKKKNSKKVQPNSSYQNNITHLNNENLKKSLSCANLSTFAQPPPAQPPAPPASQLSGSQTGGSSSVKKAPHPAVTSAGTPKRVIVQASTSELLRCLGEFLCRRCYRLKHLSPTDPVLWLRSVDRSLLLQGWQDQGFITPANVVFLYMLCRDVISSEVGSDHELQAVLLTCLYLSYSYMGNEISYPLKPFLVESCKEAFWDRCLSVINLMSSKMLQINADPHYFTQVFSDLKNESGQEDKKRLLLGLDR
# The depositor's hits bear a star; ? = inconclusive; / = no result shown; + = active, no number.
SMILES,CAL PDZ FP-1,S100A4 MyoIIA,dFosB act,Statin myotox sup,CAL PDZ FP-2,CDK5 p35 inh
CCN(C(=O)CSc1ccc2ccccc2c1)C1CCS(=O)(=O)C1 (stereo not given),-2,-2,0,1,-2,-1
CCCCn1c(O)c(/C=C2\C=Nc3ccccc32)c(=O)[nH]c1=O,0,81*,-36,15,-3,1
COc1ccc2c(-c3ccc(OCCN4CCCCC4)cc3)c(-c3ccccc3OC)sc2c1,-1,/,48*,-19,32*,-2
NC1=NC(=O)/C(=C/c2cccc(-c3ccc(S(N)(=O)=O)cc3)c2)S1,-2,-15,60*,-9,-1,3
O=C(c1cccc(F)c1)N1C[C@@H]2[C@H](c3ccccc31)[C@H](CO)N2C(=O)C1CCOCC1,/,-10,/,-16,/,/
COc1ccc(Nc2nc(N)c([N+](=O)[O-])c(NCc3ccccc3)n2)cc1,1,-2,29*,/,-4,-2
CCn1c(CNc2ccc(F)cc2)nnc1SCC(=O)Nc1ccc(OC)cc1,0,/,-6,119*,-2,0
O=C(Cc1ccccc1)NCC(=O)N/N=C/c1ccc([N+](=O)[O-])s1,-2,-2,-4,163*,-4,0
CC(C)COc1ccc(S(=O)(=O)NNC(=O)c2cc3ccccc3o2)cc1,0,/,-5,/,14,-3
Nc1nc(-c2cccnc2)nn1C(=O)CCc1ccccc1,-1,/,-4,-8,1,0
C[C@@H]1CCCCO[C@H](CN(C)S(=O)(=O)c2ccc(F)cc2)[C@H](C)CN([C@@H](C)CO)C(=O)c2cc(NC(=O)Cc3ccccc3)ccc2O1,/,/,/,152*,/,/
CCOC(=O)CSc1nc2sc3c(c2c(=O)[nH]1)CC(C)(CC)OC3 (stereo not given),0,/,-5,-10,-7,0
CC(C)(CN1CCCC1)NC(=O)C1CCC(=O)N(CCCN2CCOCC2)C1 (stereo not given),0,7,-6,2,92*,0
CC(C)Cc1ccc(CN2CCCC(NC(=O)c3cccc(-n4cnnc4)c3)C2)cc1 (stereo not given),-1,-1,-11,3,-2,-2
Cc1ccccc1NC(=O)CCCn1nc(C)c2c(C)n(-c3ccccc3)nc2c1=O,-1,-13,11,17,30*,1
C[C@@H]1CN([C@H](C)CO)C(=O)Cc2cc(NC(=O)CCN3CCOCC3)ccc2O[C@@H]1CN(C)Cc1ccc2c(c1)OCO2,/,14,/,-8,/,/
COc1ccc(NC(=S)N2CCC(c3nc4ccccc4[nH]3)CC2)c(OC)c1,-2,/,-3,2,-3,-2
COc1ccc(-c2ccnc3nc(-n4cccc4)nn23)cc1,-2,/,9,/,-9,-4
COc1cc2c(cc1OC)CN(C(=O)c1cc(COc3ccccc3SC)on1)CC2,/,8,/,36,/,/
Cc1ccc2c(c1)NC(C(C)(C)C)CO2 (stereo not given),-1,/,-1,115*,1,2
CC(C(=O)O)n1c(C(F)(F)F)nc2ccccc21 (stereo not given),-1,/,3,132*,/,-1
CCOc1ccc(NC(=O)Cn2nnc(C(=O)NCCc3ccc(OC)c(OC)c3)c2N)cc1,-2,/,32*,/,-6,0
CCc1ccc(CCC(=O)Nc2ccc(OC)cc2)o1,/,/,1,3,-4,0
Cc1cc(C(=O)Nc2ccc3c(c2)C(=O)N(C)[C@@H]2CC[C@@H](CC(=O)N[C@@H](C)c4ccccc4)O[C@H]2CO3)no1,/,1,/,33,/,/
CCCNC(=O)[C@@H]1[C@@H](CO)[C@@H]2Cn3c(cccc3=O)[C@H]1N2CCC(F)(F)F,/,123*,/,-13,/,/
SMILES,CAL PDZ FP-1,S100A4 MyoIIA,dFosB act,Statin myotox sup,CAL PDZ FP-2,CDK5 p35 inh
O=C(Nc1ccc(S(=O)(=O)Nc2ccccn2)cc1)c1cccc(Cl)c1,-3,-6,-7,74*,-1,-2
C[C@H]1CN([C@@H](C)CO)C(=O)c2cccc(NS(=O)(=O)c3cccs3)c2O[C@@H]1CN(C)C(=O)Nc1ccc(C(F)(F)F)cc1,/,1,/,86*,/,/
Cc1ccc(O)c(NC(=S)NC(=O)C(C)C)c1,-1,-3,-2,?,34*,1
COc1cc(/C(C#N)=C/c2ccccc2)c([N+](=O)[O-])cc1OC,-1,/,-2,84*,/,-2
c1coc(CNc2ncnc3[nH]ncc23)c1,1,-1,1,1,-1,3
Cc1cc(S(=O)(=O)Nc2ccccc2C(=O)O)ccc1Cl,0,1,-3,73*,/,-1
Cc1c(C(=O)OC/C(O)=C(\C#N)c2nc3ccccc3[nH]2)oc2ccc(Br)cc12,1,-1,-16,/,0,1
COc1cc2nc(N(CCCN(C)C)C(=O)c3ccc(S(=O)(=O)N4CCc5ccccc5C4)cc3)sc2cc1OC,-2,2,5,-5,-2,2
CS(=O)(=O)Nc1ccc(C2=NN(C(=O)c3ccco3)C(c3ccco3)C2)cc1 (stereo not given),-2,6,-4,-8,33*,-3
COCCCn1cnc2oc3nc4ccccc4nc3c2c1=O,-2,/,3,-9,1,-5
CC=Cc1ccc2n(c1=O)C[C@@H]1[C@@H](CO)[C@H](C(=O)Nc3ccc(-c4ccccc4)cc3)N(C(=O)CC)[C@H]21 (mixture of isomers),/,6,/,2,/,/
COc1ccc(OC)c(S(=O)(=O)Nc2c(C)n(C)n(-c3ccccc3)c2=O)c1,17,0,4,-2,74*,0
O=C(c1cccc(Br)c1)c1conc1C(=O)c1ccco1,-2,-2,2,/,4,0
Cc1nn2c(NCCCN(C)C)c3c(nc2c1-c1ccccc1)CCCC3,0,1,-2,/,+,0
CCN1[C@@H]2c3ccc(-c4ccccc4)c(=O)n3C[C@@H]2[C@@H](CO)[C@@H]1C(=O)NCC1CC1,/,2,/,15,/,/
CC(C)CC#Cc1ccc([C@@H]2[C@H]3CN(C(=O)Cc4cccnc4)CC(=O)N3[C@H]2CO)cc1,/,6,/,/,/,/
COC(=O)c1sccc1NC(=O)COc1cccc(C)c1,-4,0,-18,13,-6,1
O=C(OCC(=O)c1ccccc1)C1=NN(c2ccccc2)C(=O)CC1,0,3,-4,8,/,-5
O=C1NC(=O)C(CSc2ccccc2)(c2ccccc2)N1 (stereo not given),0,2,-3,-2,42*,-4
